Reference: ChEMBL document CHEMBL1144557, “The novel C-5 aryl, alkenyl, and alkynyl substituted uracil derivatives of L-ascorbic acid: synthesis, cytostatic, and antiviral activity evaluations” (Bioorg Med Chem, 2007)
In brackets after ≈: the same amount, converted by molar mass.

How the values were obtained:
Human alphaherpesvirus 1 [1] = experiment: Antiviral activity against HSV1 TK- KOS ACV -induced cytopathogenicity in HEL cells; format: functional; conditions: Human alphaherpesvirus 1, KOS
[2] = test system: Vesicular stomatitis virus; experiment: Antiviral activity against in Vesicular stomatitis virus- induced cytopathogenicity in HeLa cells; format: functional
SW-620 = experiment: Antiproliferative activity against human SW620 cells after 72 hrs by MTT assay; format: functional, cell-based; conditions: SW-620, 72 h
In short: (§1)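 Monolayers grown in DMEM with 10% FBS, 2 mM L-glutamine and penicillin/streptomycin at 37 °C, 5% CO2. Seeded at 1 × 10⁴–3 × 10⁴ cells/mL on day 0. Compounds from 0.04 M DMSO stocks added at five 10-fold dilutions (10⁻⁸–10⁻⁴ M final), with matched DMSO controls, for 72 h. MTT added for 4 h, formazan dissolved in DMSO, absorbance read at 570 nm. Percentage growth calculated against time-zero and untreated OD. IC50 is 50% inhibition of proliferation.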

HEp-2 = experiment: Antiproliferative activity against human Hep2 cells after 72 hrs by MTT assay; format: functional, cell-based; conditions: HEp-2, 72 h; in short: as §1
Human alphaherpesvirus 2 [3] = experiment: Antiviral activity against HSV2 G-induced cytopathogenicity in HEL cells; format: functional; conditions: Human alphaherpesvirus 2, G
MCF7 = experiment: Antiproliferative activity against human MCF7 cells after 72 hrs by MTT assay; format: functional, cell-based; conditions: MCF7, 72 h; in short: as §1
MIA PaCa-2 = experiment: Antiproliferative activity against human MiaPaCa2 cells after 72 hrs by MTT assay; format: functional, cell-based; conditions: Homo sapiens, MIA PaCa-2, 72 h; read-out: IC50; in short: as §1
[4] = Antiproliferative activity against human Molt4/C8 cells; format: functional, cell-based; conditions: MOLT-4
In short: (§2)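 Suspension cells seeded at 50 × 10³ cells/well with a range of test compound concentrations. Cell number counted with a Coulter counter after 2 days (L1210) or 3 days (Molt4/C8, CEM). IC50 is the concentration that cuts cell growth by 50% versus untreated controls, read from plots of cell number (% of control) against concentration.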

Coxsackievirus B4 = experiment: Antiviral activity against Coxsackie virus B4-induced cytopathogenicity in Vero cells; format: functional; conditions: Enterovirus B
HeLa = experiment: Antiproliferative activity against human HeLa cells after 72 hrs by MTT assay; format: functional, cell-based; in short: as §1
Punta Toro virus = experiment: Antiviral activity against Punta Toro virus-induced cytopathogenicity in Vero cells; format: functional
[5] = Cytotoxicity against HEL cells; format: cell-based; conditions: human
In short: (§3)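 Cells seeded at 5 × 10³ cells/well and exposed to medium containing a range of test compound concentrations. After 3 days at 37 °C, cell morphology examined microscopically. Reported as minimum cytotoxic concentration (MCC), the concentration causing a microscopically detectable alteration of normal cell morphology.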

Human alphaherpesvirus 1 [6] = experiment: Antiviral activity against HSV1 KOS-induced cytopathogenicity in HEL cells; format: functional; conditions: Human alphaherpesvirus 1, KOS
L1210 = experiment: Antiproliferative activity against mouse L1210 cells; format: functional, cell-based; in short: as §2
[7] = test system: Vesicular stomatitis virus; experiment: Antiviral activity against in Vesicular stomatitis virus-induced cytopathogenicity in HEL cells; format: functional
Sindbis virus = experiment: Antiviral activity against Sindbis virus-induced cytopathogenicity in Vero cells; format: functional
WI-38 = experiment: Antiproliferative activity against human WI38 cells after 72 hrs by MTT assay; format: functional, cell-based; conditions: WI-38, 72 h; in short: as §1
CCRF-CEM = experiment: Antiproliferative activity against human CEM cells; format: functional, cell-based; in short: as §2
Human alphaherpesvirus 1 [8] = experiment: Antiviral activity against HSV1 KOS-induced cytopathogenicity in E6SM cells; format: functional; conditions: Human alphaherpesvirus 1, KOS
[9] = Cytotoxicity against E6SM cells; format: cell-based; conditions: human, read-out: MCC; in short: as §3
Human alphaherpesvirus 1 [10] = experiment: Antiviral activity against HSV1 TK- KOS ACV-induced cytopathogenicity in E6SM cells; format: functional; conditions: Human alphaherpesvirus 1, KOS
[11] = test system: Vesicular stomatitis virus; experiment: Antiviral activity against in Vesicular stomatitis virus-induced cytopathogenicity in E6SM cells; format: functional
Human alphaherpesvirus 2 [12] = experiment: Antiviral activity against HSV2 G-induced cytopathogenicity in E6SM cells; format: functional; conditions: Human alphaherpesvirus 2, G

SMILES	MIC (Human alphaherpesvirus 1 [1]) [µM]	MIC [2] [µM]	IC50 (SW-620) [µM]	IC50 (HEp-2) [µM]	MIC (Human alphaherpesvirus 2 [3]) [µM]	IC50 (MCF7) [µM]	IC50 (MIA PaCa-2) [µM]	IC50 [4] [µM]	MIC (Coxsackievirus B4) [µM]	IC50 (HeLa) [µM]	MIC (Punta Toro virus) [µM]	MCC [5] [µM]	MIC (Human alphaherpesvirus 1 [6]) [µM]	IC50 (L1210) [µM]	MIC [7] [µM]	MIC (Sindbis virus) [µM]	IC50 (WI-38) [µM]	IC50 (CCRF-CEM) [µM]	MIC (Human alphaherpesvirus 1 [8]) [µM]	MCC [9] [µM]	further results
C#Cc1cn(C/C=C2\OC(=O)C(O)=C2O)c(=O)[nH]c1=O	> 4	> 4	17	12	> 4	13	13	37	> 4	13	4 (≈ 1.1 µg/mL)	20	> 4	15	> 4	> 4	11	23			
C#Cc1cn(C/C=C2\OC(=O)C(OCc3ccccc3)=C2OCc2ccccc2)c(=O)[nH]c1=O	> 18	> 18	5	4.6	> 18	2.9	8.7	7.2	> 18	3.2	> 18	≥ 18	> 18	6.8	> 18	> 18	1.5	4.6			
O=C1O/C(=C\Cn2cc(-c3ccccc3)c(=O)[nH]c2=O)C(O)=C1O	> 100	> 100	> 100	> 100	> 100	> 100	> 100	322	> 100	> 100	> 100	100	> 100	354	> 100	> 100	> 100	282			
O=C1O/C(=C\Cn2cc(-c3cccs3)c(=O)[nH]c2=O)C(O)=C1O	> 100	> 100	> 100	> 100	> 100	> 100	> 100	> 500	> 100	> 100	> 100	100	> 100	> 500	> 100	> 100	> 100	> 500			
C=Cc1cn(C/C=C2\OC(=O)C(OCc3ccccc3)=C2OCc2ccccc2)c(=O)[nH]c1=O	> 18	> 18	15.6	14.2	> 18	3.8	22	7.6	> 18	14.5	> 18	87	> 18	7.2	> 18	> 18	14.3	7.2			
O=C1O/C(=C(\Br)Cn2c(Br)c(/C=C/Br)c(=O)[nH]c2=O)C(OCc2ccccc2)=C1OCc1ccccc1		> 116	≥ 100	22		15	20	110	> 116	22	> 116			32		> 116	49	91	> 116	578	MIC (Human alphaherpesvirus 1 [10]): > 116 µM; MIC [11]: > 116 µM; MIC (Human alphaherpesvirus 2 [12]): > 116 µM
O=C1O/C(=C\Cn2cc(-c3ccco3)c(=O)[nH]c2=O)C(OCc2ccccc2)=C1OCc1ccccc1		> 6.4	2.4	2.2		2	1.6	6.6	> 6.4	2	> 6.4			6.8		> 6.4	1.8	7	> 6.4	32	MIC (Human alphaherpesvirus 1 [10]): > 6.4 µM; MIC [11]: > 6.4 µM; MIC (Human alphaherpesvirus 2 [12]): > 6.4 µM
O=C1O/C(=C\Cn2cc(-c3ccc(Br)o3)c(=O)[nH]c2=O)C(OCc2ccccc2)=C1OCc1ccccc1		70 (≈ 40.4 µg/mL)	49	28		29	27	125	> 70	24	> 70			115		> 70	16	134	> 70	347	MIC (Human alphaherpesvirus 1 [10]): > 70 µM; MIC [11]: 70 µM (≈ 40.4 µg/mL); MIC (Human alphaherpesvirus 2 [12]): > 70 µM
C=Cc1cn(C/C=C2\OC(=O)C(O)=C2O)c(=O)[nH]c1=O		> 120	> 100	46		36	≥ 100	309	> 29	40	> 29			309		> 29	36	284	> 144	720	MIC (Human alphaherpesvirus 1 [10]): > 144 µM; MIC [11]: > 144 µM; MIC (Human alphaherpesvirus 2 [12]): > 144 µM
